Data on 27 compounds can be found in ChEMBL document CHEMBL4831507, “Development of FABP4/5 inhibitors with potential therapeutic effect on type 2 Diabetes Mellitus” (Eur J Med Chem, 2021).

The source made the active and inactive calls. The calls are words filed in the database; no cut-off is given here.

In series [1] the target is T1, Fatty acid-binding protein, adipocyte (Homo sapiens, UniProt P15090). Nature of the series: Displacement of 1,8-ANS from FABP4 (unknown origin) at 25 uM incubated for 3 mins by fluorescence based analysis relative to control. In outline:
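Single-concentration percent inhibition in the 1,8-ANS displacement assay with FABP4. Compound incubated with protein and probe in phosphate buffer for 3 min at room temperature; fluorescence read at ex 370/em 470 nm.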
Target sequence in this assay (P15090 2-132 limits assumed): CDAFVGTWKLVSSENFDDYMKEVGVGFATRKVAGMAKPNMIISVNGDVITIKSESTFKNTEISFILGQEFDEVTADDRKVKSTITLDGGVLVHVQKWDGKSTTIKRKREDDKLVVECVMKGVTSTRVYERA

For series [2], the target named is T1, Fatty acid-binding protein, adipocyte. Nature of the series: Displacement of 1,8-ANS from FABP4 (unknown origin) incubated for 3 mins by fluorescence based analysis. In outline:
(§1)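 1,8-ANS displacement using purified recombinant FABP3, FABP4 or FABP5. Compound incubated with protein and 1,8-ANS in phosphate buffer for 3 min at room temperature. Fluorescence read at ex 370/em 470 nm. IC50 by nonlinear regression, mean ± SD of three independent experiments.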
Target sequence in this assay (P15090 whole entry): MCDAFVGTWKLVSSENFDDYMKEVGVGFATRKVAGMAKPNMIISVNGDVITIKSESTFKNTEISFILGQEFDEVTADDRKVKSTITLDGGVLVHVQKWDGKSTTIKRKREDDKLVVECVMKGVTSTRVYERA

Series [3] has as its system 3T3-L1. Briefly: Cytotoxicity against mouse 3T3-L1 cells assessed as reduction in cell viability at 100 uM incubated for 24 hrs by CCK8 assay. In kind it is cell-based. The conditions noted are these: 3t3-l1, 24 h. (In general: Tetrazolium assays rely on reduction of a dye to a coloured formazan, in cell work by metabolically active cells.)
Series [4] concerns the target Fatty acid-binding protein 5 (Homo sapiens, UniProt Q01469). Briefly: Displacement of 1,8-ANS from FABP5 (unknown origin) incubated for 3 mins by fluorescence based analysis.
For series [5], the system named is 3T3-L1. Briefly: Anti-lipolytic activity in mouse 3T3-L1 cells assessed as inhibition of forskolin-stimulated glycerol release at 80 uM preincubated for 24 hrs followed by forskolin stimulation for 1 hr. The class given is functional, cell-based. The conditions noted are these: time 25.0 hrs.
Series [6] is described as follows: Metabolic stability in mouse liver microsomes assessed as half life at 0.1 uM preincubated for 10 mins followed by NADPH addition and measured for 60 mins by LC-MS/MS analysis. The conditions noted are these: time 70 min. In kind it is ADME, Microsome. In outline:
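Mouse liver microsomes 0.33 mg/mL in 0.1 M Tris pH 7.4 with 5 mM MgCl₂, 0.01% DMSO and 0.005% BSA. Compound final […]. Preincubated 10 min at 37 °C; reaction started with 1 mM NADPH. Samples at 0, 7, 17, 30 and 60 min quenched with cold methanol, then analysed by LC-MS/MS.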

The species named for series [7] is Homo sapiens. Briefly: Selectivity ratio of IC50 for FABP3 (unknown origin) to IC50 for FABP5 (unknown origin). In outline: as §1
Series [8] deals with Fatty acid-binding protein, heart (Homo sapiens, UniProt P05413). Nature of the series: Displacement of 1,8-ANS from FABP3 (unknown origin) incubated for 3 mins by fluorescence based analysis. In outline: as §1
For series [9], the species on record is Homo sapiens. Briefly: Selectivity ratio of IC50 for FABP3 (unknown origin) to IC50 for FABP4 (unknown origin). In outline: as §1

Fatty acid-binding protein 5, sequence (Q01469 whole entry): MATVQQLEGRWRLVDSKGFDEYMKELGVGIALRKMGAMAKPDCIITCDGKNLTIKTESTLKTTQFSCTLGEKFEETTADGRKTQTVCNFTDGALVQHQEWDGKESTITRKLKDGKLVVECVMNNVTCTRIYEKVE
Fatty acid-binding protein, heart, sequence (P05413 whole entry): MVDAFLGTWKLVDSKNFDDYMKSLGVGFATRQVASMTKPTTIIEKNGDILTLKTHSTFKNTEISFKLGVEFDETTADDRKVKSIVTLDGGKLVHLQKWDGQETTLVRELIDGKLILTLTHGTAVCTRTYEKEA

The term inhibition denotes the share of the control response that was lost under treatment. Read a high inhibition as strong suppression. As usually defined, the IC50 is the concentration needed to halve the response being measured. A low value points to greater potency in that assay. Regarding `COc1c(-c2ccccc2F)cc(S(=O)(=O)Nc2ccc(F)c(CC(=O)O)c2)c2ccccc12`, in [1], the inhibition amounted to 87%. The IC50 in series [2] is 5.25 µM.

On to `COc1c(-c2ccc(F)c(Cl)c2)cc(S(=O)(=O)Nc2ccc(F)c(CC(=O)O)c2)c2ccccc12`, for which the inhibition in series [1] turned out to be 88%. Further, the IC50 in series [2] was found to be 5 µM.

Regarding `COc1c(-c2ccc(F)cc2Cl)cc(S(=O)(=O)Nc2ccc(F)c(CC(=O)O)c2)c2ccccc12`, the Activity result in the series with 3T3-L1 [3] is “Non-Toxic”. Further, in [1], the inhibition was found to be 90%. Besides, the IC50 in series [4] is 6.08 µM; in series [2], 4.77 µM.

Regarding `Cc1noc(C)c1-c1ccc(S(=O)(=O)Nc2ccc(F)c(C(=O)O)c2)c2ccccc12`, in series [1], the inhibition was determined as 61%.

Regarding `O=C(O)c1cc(NS(=O)(=O)c2ccc(-c3ccccc3)c3ccccc23)ccc1F`, the inhibition in [1] is 82%. In series [2], this compound returned an IC50 of 4.84 µM.

Turning to `COc1c(-c2ccccc2O)cc(S(=O)(=O)Nc2ccc(F)c(CC(=O)O)c2)c2ccccc12`, in [1], the inhibition was determined as 86%. The compound further came in with an IC50 in [2] of 8.03 µM.

The half-life is how long it takes for the measured level to halve. For the compound `COc1c(-c2ccc(F)cc2C)cc(S(=O)(=O)Nc2ccc(F)c(C(=O)O)c2)c2ccccc12`, the inhibition in [1] was 95%. Moreover, the outcome with 3T3-L1 [5] was inactive. For the same compound, the values for the IC50 in series [4] and in series [2] were 8.97 µM and 2.63 µM, respectively. Further, the half-life at 0.1 µM in [6] came out at 102 min.

In series [1], `O=C(O)c1cc(NS(=O)(=O)c2ccc(-c3ccc(C(F)(F)F)cc3)c3ccccc23)ccc1F` displayed an inhibition of 40%.

In series [1], `COc1c(-c2cc(Cl)ccc2Cl)cc(S(=O)(=O)Nc2ccc(F)c(CC(=O)O)c2)c2ccccc12` showed an inhibition of 52%.

Turning to `O=C(O)c1cc(NS(=O)(=O)c2ccc(-c3ccc(F)c(Cl)c3)c3ccccc23)ccc1F`, the Activity entry in the series on 3T3-L1 [3] was “Non-Toxic”. For the same compound, the Ratio IC50 in the series listed under Homo sapiens [7] turned out to be 16.3; in the series listed under Homo sapiens [9] it was 13.1. The compound also yielded an inhibition in series [1] of 78%. Moreover, the figures for the IC50 in [8], in [4] and in series [2] were 103 µM, 6.33 µM and 7.84 µM, respectively.

In the case of `CC(C)c1ccccc1-c1ccc(S(=O)(=O)Nc2ccc(F)c(C(=O)O)c2)c2ccccc12`, the inhibition in series [1] was found to be 74%. Also, the results for the IC50 in series [4] and in [2] were 16.8 µM and 11.9 µM, respectively.

In [1], `COc1c(-c2ccccc2C(F)(F)F)cc(S(=O)(=O)Nc2ccc(F)c(CC(=O)O)c2)c2ccccc12` returned an inhibition of 56%. In series [4], this compound came in with an IC50 of 7.72 µM.

For `COc1c(-c2ccc(F)cc2F)cc(S(=O)(=O)Nc2ccc(F)c(CC(=O)O)c2)c2ccccc12`, in [1], the inhibition came to 96%. This compound returned an IC50 in [2] of 3.14 µM.

In turn, `O=C(O)c1cc(NS(=O)(=O)c2ccc(-c3ccc(O)cc3)c3ccccc23)ccc1F` registered an inhibition in series [1] of 73%. The compound further displayed an IC50 in series [2] of 8.24 µM.

As for `O=C(O)c1cc(NS(=O)(=O)c2ccc(-c3ccncc3)c3ccccc23)ccc1F`, the inhibition in series [1] amounted to 52%.

`O=C(O)c1cc(NS(=O)(=O)c2ccc(-c3ccccc3OC(F)(F)F)c3ccccc23)ccc1F`: in series [1], the inhibition was 74%. The figures for the IC50 in series [4] and in [2] were 8.2 µM and 12.5 µM, respectively.

For the compound `COc1c(-c2ccccc2Cl)cc(S(=O)(=O)Nc2ccc(F)c(CC(=O)O)c2)c2ccccc12`, the Activity entry in the series with 3T3-L1 [3] is listed as “Non-Toxic”. Moreover, the inhibition in series [1] was 77%. Further, the result with 3T3-L1 [5] was Active. Moreover, the IC50 is 7.57 µM in series [4] and 8.02 µM in series [2]. The half-life at 0.1 µM in [6] was determined as 43.1 min.

On to `O=C(O)c1cc(NS(=O)(=O)c2ccc(-c3ccc(F)cc3F)c3ccccc23)ccc1F`, for which the Activity entry in the series with 3T3-L1 [3] is “Non-Toxic”. Moreover, the inhibition in [1] stood at 85%. Further, in series [2], the IC50 is 4.7 µM.

`COc1c(-c2ccccc2C)cc(S(=O)(=O)Nc2ccc(F)c(CC(=O)O)c2)c2ccccc12` returned an inhibition in series [1] of 80%. Moreover, the IC50 in [4] worked out at 7.72 µM; in [2], 5.16 µM.

In the case of `Cc1cc(F)ccc1-c1ccc(S(=O)(=O)Nc2ccc(F)c(C(=O)O)c2)c2ccccc12`, in the series with 3T3-L1 [3], the Activity entry is given as “Non-Toxic”. The compound further registered an inhibition in [1] of 85%. Further, the outcome in the series with 3T3-L1 [5] was Active. Besides, the concentration for half-maximal inhibition (IC50) in series [2] is 5 µM. Also, in [6], the half-life at 0.1 µM was 88.4 min.

For the compound `COc1c(-c2ccccc2C(C)C)cc(S(=O)(=O)Nc2ccc(F)c(CC(=O)O)c2)c2ccccc12`, the Activity entry with 3T3-L1 [3] is given as “Non-Toxic”. In series [1], the inhibition was determined as 50%. Further, the outcome in the series with 3T3-L1 [5] was Active. This compound returned an IC50 in series [4] of 2.9 µM. Also, in series [6], the half-life at 0.1 µM turned out to be 15.1 min.

For `O=C(O)c1cc(NS(=O)(=O)c2ccc(-c3ccc(F)cc3)c3ccccc23)ccc1F`, the inhibition in [1] stood at 80%. Also, the IC50 in series [2] amounted to 7.68 µM.

Regarding `O=C(O)c1cc(NS(=O)(=O)c2ccc(OCCC3CCCCC3)c3ccccc23)ccc1F`, the half-life at 0.1 µM in series [6] was found to be 23.5 min.

Consider `COc1c(-c2ccc(F)cc2)cc(S(=O)(=O)Nc2ccc(F)c(CC(=O)O)c2)c2ccccc12`, for which the inhibition in series [1] worked out at 95%. Further, the IC50 in series [2] is 4.71 µM.

For the compound `Cc1c(Cl)cccc1OCc1[nH]c2nc(-c3ccccc3)nn2c(=O)c1C`, the Ratio IC50 in the series listed under Homo sapiens [7] worked out at 0.08; in the series filed under Homo sapiens [9], 0.31. Also, in series [1], the inhibition was determined as 97%. Also, the IC50 in [8] stood at 1.95 µM; in series [2], 6.34 µM.

`COc1c(-c2cccc(Cl)c2F)cc(S(=O)(=O)Nc2ccc(F)c(CC(=O)O)c2)c2ccccc12` showed an inhibition in series [1] of 84%. Besides, the IC50 in series [2] was found to be 6.45 µM.

As for `CCc1ccccc1-c1cc(S(=O)(=O)Nc2ccc(F)c(CC(=O)O)c2)c2ccccc2c1OC`, the inhibition in series [1] was 63%. The IC50 in series [4] was 3.2 µM; in series [2] it was 14.3 µM.
